ChEMBL document CHEMBL4334439, “Discovery, Optimization, and Target Identification of Novel Potent Broad-Spectrum Antiviral Inhibitors” (J Med Chem, 2019)
Calls of active or inactive are those of the source. The calls are words filed in the database; no cut-off is given here.

Columns and labels:
[1] = tested on: Hepatitis C virus; assay: Antiviral activity against EGFP-fused HCV JFH-1 harboring K78E/E2-G451R/NS3-M260K/NS5A-T462I mutant infected in human Huh7.5.1 cells assessed as reduction in viral RNA level after 2 days by qRT-PCR analysis; assay type: functional, organism-based
Outline: (§1)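 Huh7.5.1 cells at 1×10^4/well, grown overnight at 37 °C. HCVcc was mixed with serially diluted compound (top 30 or 6 μM), given alone or with the named drug, and added to the cells. Viral RNA was read by qRT-PCR after 2 days. EC50 is the concentration giving 50% RNA reduction.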

[2] = tested on: Hepatitis C virus; assay: Antiviral activity against HCV JFH-1 harboring K78E/E2-G451R/NS3-M260K/NS5A-T462I mutant infected in human Huh7.5.1 cells after 2 days by renilla luciferase reporter gene assay; assay type: functional, organism-based, Hepacivirus hominis; details: JFH-1, Huh-7.5.1, 48 h
Outline: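 Renilla luciferase reporter HCVcc (hRluc inserted in NS5A, aa 399/400) came from electroporated Huh7.5.1 supernatant. Virus plus serially diluted compound (top 30 or 6 μM) was added to Huh7.5.1 cells (1×10^4/well) and luminescence read. EC50 is 50% luminescence reduction.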

[3] = tested on: Hepatitis C virus; assay: Antiviral activity against EGFP-fused HCV JFH-1 harboring K78E/E2-G451R/NS3-M260K/NS5A-T462I mutation infected in human Huh7.5.1 cells assessed as reduction in viral RNA level after 2 days in presence of telaprevir by qRT-PCR analysis; assay type: functional, organism-based; details: Hepacivirus hominis; outline: as §1
[4] = tested on: Hepatitis C virus; assay: Antiviral activity against EGFP-fused HCV JFH-1 harboring K78E/E2-G451R/NS3-M260K/NS5A-T462I mutation infected in human Huh7.5.1 cells assessed as reduction in viral RNA level after 2 days in presence of ribavirin by qRT-PCR analysis; assay type: functional, organism-based; details: Hepacivirus hominis; outline: as §1
[5] = tested on: Hepatitis C virus; assay: Antiviral activity against EGFP-fused HCV JFH-1 harboring K78E/E2-G451R/NS3-M260K/NS5A-T462I mutation infected in human Huh7.5.1 cells assessed as reduction in viral RNA level after 2 days in presence of cyclosporin A by qRT-PCR analysis; assay type: functional, organism-based; details: Hepacivirus hominis; outline: as §1
[6] = tested on: Hepatitis C virus; assay: Antiviral activity against EGFP-fused HCV JFH-1 harboring K78E/E2-G451R/NS3-M260K/NS5A-T462I mutation infected in human Huh7.5.1 cells assessed as reduction in viral RNA level after 2 days in presence of boceprevir by qRT-PCR analysis; assay type: functional, organism-based; details: Hepacivirus hominis; outline: as §1
[7] = tested on: Hepatitis C virus; assay: Antiviral activity against EGFP-fused HCV JFH-1 harboring K78E/E2-G451R/NS3-M260K/NS5A-T462I mutation infected in human Huh7.5.1 cells assessed as reduction in viral RNA level after 2 days in presence of sofosbuvir by qRT-PCR analysis; assay type: functional, organism-based; details: Hepacivirus hominis; outline: as §1
[8] = tested on: Hepatitis C virus; assay: Antiviral activity against EGFP-fused HCV JFH-1 harboring K78E/E2-G451R/NS3-M260K/NS5A-T462I mutation infected in human Huh7.5.1 cells assessed as combination index after 2 days in presence of sofosbuvir by qRT-PCR analysis; assay type: functional, Hepacivirus hominis
Outline: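 In HCVcc-infected Huh7.5.1 cells (1×10^4/well, overnight, 37 °C), compound was given at various concentrations alone or with the named approved antiviral. After 2 days HCV RNA was quantified by qRT-PCR to derive the combination index.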

[9] = tested on: Huh7.5.1; assay: Antiviral activity against EGFP-fused HCV JFH-1 harboring K78E/E2-G451R/NS3-M260K/NS5A-T462I mutant infected in human Huh7.5.1 cells assessed as inhibition of viral entry at 0.01 uM preincubated for 2 hrs at 4 degC followed by virus/compound mixture wash-out and subsequent compound addition and measured up to 10 hrs at 37 degC; assay type: functional, cell-based
Outline: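 Time-of-addition: Huh7.5.1 cells were bound with HCVcc at 4 °C for 2 h. Unbound virus was removed, cells were shifted to 37 °C (T = 0), and compound was added at different time points afterwards. Anti-CD81 antibody served as the entry-inhibitor control.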

[10] = tested on: Respiratory syncytial virus; assay: Antiviral activity against RSV infected in African green monkey Vero cells assessed as inhibition of viral replication measured after 5 to 7 days by plaque formation assay; assay type: functional, organism-based; details: human respiratory syncytial virus
Outline: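 Vero cells at 2×10^4/well were cultured 18 h, then infected with RSV at 2000 TCID50/ml. Compound (0.01–20 µM) was added immediately. Viral amount was measured by plaque formation assay.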

[11] = tested on: Chikungunya virus; assay: Antiviral activity against CHIKV infected in African green monkey Vero cells assessed as reduction in viral titre measured at 36 hrs post infection; assay type: functional, organism-based
[12] = Cytotoxicity against human Huh7.5.1 cells infected with ZIKV assessed as decrease in cell viability after 48 hrs by WST1 assay; assay type: cell-based
Outline: (§2)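 Cells seeded at 1 × 10^4 per well and cultured overnight at 37 °C, then incubated 48 h with serially diluted compounds. Viability read with WST-1 reagent as absorbance at OD450/OD630.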

[13] = Cytotoxicity against African green monkey Vero cells infected with CHIKV assessed as decrease in cell viability after 48 hrs by WST1 assay; assay type: cell-based; details: chlorocebus sabaeus
Outline: (§3)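 Cells at 1×10^4/well, cultured overnight at 37 °C, were incubated 48 h with serially diluted compound. Viability was read by WST-1 absorbance (OD450/OD630).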

[14] = Cytotoxicity against HEK293T cells infected with HIV pseudotyped virions assessed as decrease in cell viability after 48 hrs by WST1 assay; assay type: cell-based, HEK-293T; details: human; outline: as §2
[15] = Selectivity index, ratio of CC50 for human RD cells to EC50 for EV71(FY)-Luc infected in human RD cells; assay type: toxicity, cell-based; details: read-out: Ratio CC50/EC50
Outline: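 RD cells seeded at 1×10^4/well and cultured overnight, then infected with EV71(FY)-Luc at MOI 1 and treated with compound straight away. EC50 is the 50% drop in luminescence or RNA. CC50 comes from a 48 h serial-dilution exposure at 1×10^4 cells/well, read by WST-1 (OD450/OD630).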

[16] = Selectivity index, ratio of CC50 for human Caco2 cells to EC50 for MERS-CoV infected in human Caco2 cells; assay type: toxicity, cell-based; details: read-out: Ratio CC50/EC50
[17] = tested on: Hepatitis C virus; assay: Antiviral activity against HCV infected in human Huh7.5.1 cells assessed as decrease in viral infection in presence of uridine; assay type: functional, organism-based, Hepacivirus hominis; details: Huh-7.5.1
Outline: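 HCV antiviral EC50 in Huh7.5.1 cells was measured with 0.5 mM uridine supplemented, and compared with the EC50 obtained without uridine.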

[18] = target: Inosine-5'-monophosphate dehydrogenase 2 (Homo sapiens) (UniProt P12268); assay: Binding affinity to IMPDH2 (unknown origin)
Chain of Inosine-5'-monophosphate dehydrogenase 2 (Homo sapiens) (P12268 2-514 limits assumed): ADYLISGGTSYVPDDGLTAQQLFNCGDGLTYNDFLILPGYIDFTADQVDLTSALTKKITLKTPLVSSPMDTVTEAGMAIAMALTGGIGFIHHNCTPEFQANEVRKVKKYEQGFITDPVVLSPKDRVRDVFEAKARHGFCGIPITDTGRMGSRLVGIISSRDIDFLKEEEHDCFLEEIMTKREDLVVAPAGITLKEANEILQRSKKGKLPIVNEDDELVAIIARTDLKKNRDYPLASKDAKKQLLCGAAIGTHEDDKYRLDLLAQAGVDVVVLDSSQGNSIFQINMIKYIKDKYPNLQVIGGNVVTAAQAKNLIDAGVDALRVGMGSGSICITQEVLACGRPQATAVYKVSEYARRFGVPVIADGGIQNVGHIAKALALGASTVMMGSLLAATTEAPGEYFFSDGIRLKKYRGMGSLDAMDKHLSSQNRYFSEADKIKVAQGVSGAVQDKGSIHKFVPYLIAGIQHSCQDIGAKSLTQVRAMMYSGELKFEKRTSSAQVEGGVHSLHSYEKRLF

[19] = Cytotoxicity against MDCK cells infected with Gaussia tagged Influenza A virus (A/Puerto Rico/8/34(H1N1)) measured after 48 hrs by WST1 assay; assay type: cell-based, Canis lupus familiaris; details: dog; outline: as §3

## CCN(CC)c1ccc(Oc2ccc(-c3[nH]c4cccc(F)c4c(=O)c3C)cc2F)cc1
[1]; Hepacivirus hominis
  Activity: Dose-dependent effect
[1]; JFH-1, Huh-7.5.1, 48 h
  EC50: 5 to 7 nM
[2]
  EC50: 4 to 7 nM
[3]
  Activity: Dose-dependent effect
[4]
  Activity: Dose-dependent effect
[5]
  Activity: Dose-dependent effect
[6]
  Activity: Dose-dependent effect
[7]
  Activity: Dose-dependent effect
[8]
  CI: >50
[9]
  inhibition: Active
[10]
  EC50: 60 nM
[11]
  EC50: 260 nM
[12]
  CC50 at 48 h: > 2500 nM
[13]
  CC50 at 48 h: > 2500 nM
[14]
  CC50 at 48 h: > 1250 nM
[15]
  selectivity ratio: > 625
[16]
  selectivity ratio: > 7.5
[17]
  EC50: 2800 nM
[18]
  Activity: inactive
[19]
  CC50 at 48 h: > 2500 nM
